Data set [1] is described as follows: Neuroprotective activity against oxygen-glucose deprivation-induced cell death in Sprague-Dawley rat primary neuronal cells assessed as cell viability at 250 uM treated at onset of recovery period and measured at 24 hrs of recovery by MTT assay relative to control. Conditions: Primary neuron, read-out: Activity. The format is functional. The gist of the method:
(§1)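 Rat cortical neurons from E16–17 Sprague-Dawley embryos, used at 6–7 days in serum-free medium. OGD: glucose-free medium bubbled with 95% N2/5% CO2, <0.1% O2, 6.5% CO2, 37 °C, 4 h. Compound added at start of 24 h normoxic recovery. Viability by MTT (0.2 mg/mL, 1.5 h), lysis with HCl/SDS, read at 595/690 nm, relative to 100% control. Four to eight culture batches, each in quadruplicate.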
Background: Formazan colour is commonly taken as a measure of viable cells.

A short description of data set [2]: Neuroprotective activity against oxygen-glucose deprivation-induced cell death in Sprague-Dawley rat primary neuronal cells assessed as cell viability at 10 uM treated at onset of recovery period and measured at 24 hrs of recovery by MTT assay relative to control. Conditions: Primary neuron, read-out: Activity. It counts as functional. The gist of the method: as §1

Data set [3] can be described thus: Antioxidant activity assessed as hydroxyl radical scavenging activity at 0.1 mM measured after 30 mins. It counts as functional. The essentials: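 Hydroxyl radicals from Fe3+/ascorbic acid: EDTA 0.1 mM, Fe3+ 167 μM, DMSO 33 mM, compound 0.1 mM and ascorbic acid 10 mM in 50 mM phosphate buffer pH 7.4. Incubated 37 °C for 30 min, stopped with 17% w/v TCA. Read-out is inhibition of formaldehyde formation, given as % scavenging. Trolox as reference.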

For data set [4], the target named is Lipoxygenase (Glycine max) (UniProt Q39829). Description: Inhibition of soybean lipoxygenase at 1 to 100 uM using sodium linoleate as substrate by UV-based analysis relative to control. The essentials: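 Soybean lipoxygenase (enzyme 1/9 ×10⁻⁴ w/v in saline) incubated at rt with 0.1 mM sodium linoleate and compound in DMSO, at several concentrations from 1 to 100 µM diluted from 10 mM stock. Conversion to 13-hydroperoxylinoleic acid recorded at 234 nm; IC50 derived. NDGA as reference inhibitor.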

Data set [5] in a line: Antiinflammatory activity assessed as NO release at 100 uM after 60 mins in presence of L-cysteine by Griess reagent-based relative to control. The format is functional. The gist of the method: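 NO-release test: compound at 100 μM final (from DMSO) in 50 mM phosphate buffer pH 7.4 containing 1 mM L-cysteine, 60 min at 37 °C. Reaction mixture then treated with Griess reagent, left 10 min at rt, absorbance read at 540 nm. Sodium nitroprusside as standard. Mean of three to four determinations.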
In general terms: Nitrite, measured by Griess reagent, commonly stands in for NO production.

A short description of data set [6]: Antioxidant activity assessed as superoxide anion scavenging activity at 0.1 mM pH 7.4 after 10 mins by NBT assay. It counts as functional. The gist of the method: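 Superoxide generated by xanthine/xanthine oxidase (0.07 U/mL) in 0.1 M phosphate buffer pH 7.4 containing NBT and compound at 0.1 mM final. After 10 min at rt, absorbance read at 560 nm. Caffeic acid as standard.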

The next data set deals with Rattus norvegicus. The experiment in a line: Antiinflammatory activity in Fisher 344 rat model of carrageenan-induced edema assessed as inhibition of carrageenan-induced paw edema at 0.01 mmol/kg, ip dosed simultaneously with carrageenan injection relative to control. It counts as functional. The settings on record: Fisher 344, ip. The essentials: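 Fisher 344 rats (150–200 g), both sexes. Edema was induced by intradermal injection of 0.1 mL 2% carrageenan in water into the right hind paw. Compound was suspended in water with a few drops of Tween 80. Rats were euthanized 3.5 h later. The injected-minus-uninjected paw weight difference was compared with water or Tween-water controls as % inhibition. Mean of two experiments, n = 6 each.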
(In the carrageenan paw model, swelling and tenderness develop within hours.)

Another data set relates to Primary neuron. The experiment in a line: Neuroprotective activity against oxygen-glucose deprivation-induced ischemia in Sprague-Dawley rat primary neuronal cells assessed as reduction in ROS generation at 10 to 250 uM measured after 2 hrs of recovery post OGD by fluorometric assay. It counts as functional, cell-based. The gist of the method: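 Primary rat cortical neurons exposed to 4 h OGD; compound added at onset of recovery together with a cell-permeable ROS probe. Fluorescence (ex 490/em 535 nm) read after 2 h recovery and expressed as % of control. Mean of four independent experiments.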

The nature of data set [7]: Cytotoxicity in oxygen-glucose deprivation-induced Sprague-Dawley rat primary neuronal cells assessed as reduction in cell viability at 250 uM pretreated for 24 hrs followed by OGD challenge for 4 hrs and measured after 24 hrs of recovery period post OGD measured by MTT assay. Conditions: primary neuron. It counts as cell-based. The gist of the method:
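Rat cortical neuron cultures (E16–17 Sprague-Dawley, 6–7 days in vitro) treated with compound (1–250 µM range) 24 h before 4 h OGD at <0.1% O2, 37 °C. Cells then recovered 24 h under normoxia with glucose. Viability by MTT absorbance at 595/690 nm, relative to untreated control.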

Data set [8] relates to Mus musculus. The experiment in a line: Neuroprotective activity in C57BL/6 mouse model of ischemia-induced cerebral ischemia model assessed reduction in neurodeficit score at 1.5 mg/kg, ip administered at onset of reperfusion period and measured at 5 days reperfusion post ischemia. It counts as functional, organism-based.
Data set [9] has as its system Mus musculus. The experiment in a line: Neuroprotective activity in C57BL/6 mouse model of ischemia-induced cerebral ischemia model assessed reduction in neuronal cell death in hippocampal CA1 region at 1.5 mg/kg, ip administered at onset of reperfusion period and measured at 5 days reperfusion post ischemia by Fluoro-Jade-staining assay based relative to control. It counts as functional. Details: scale not given: the % may be the effect or the level left.

The test system of data set [10] is Mus musculus. The experiment in a line: Neuroprotective activity in C57BL/6 mouse model of ischemia-induced cerebral ischemia model assessed reduction in neuronal cell death in cortical region at 1.5 mg/kg, ip administered at onset of reperfusion period and measured at 5 days reperfusion post ischemia by Fluoro-Jade-staining assay based relative to control. The format is functional. Details: scale not given: the % may be the effect or the level left.

The subject of data set [11] is Mus musculus. Description: Neuroprotective activity in C57BL/6 mouse model of ischemia-induced cerebral ischemia model assessed as reduction in apoptosis in hippocampal CA1 region at 1.5 mg/kg, ip administered at onset of reperfusion period and measured at 5 days reperfusion post ischemia by TUNNEL assay relative to control. Details: scale not given: the % may be the effect or the level left. It counts as functional.

In data set [12] the test system is Mus musculus. Description: Neuroprotective activity in C57BL/6 mouse model of ischemia-induced cerebral ischemia model assessed as reduction in apoptosis in cortical region at 1.5 mg/kg, ip administered at onset of reperfusion period and measured at 5 days reperfusion post ischemia by TUNNEL assay relative to control. It counts as functional. Also noted: scale not given: the % may be the effect or the level left.

Data set [13] has as its system Mus musculus. The experiment in a line: Neuroprotective activity in C57BL/6 mouse model of transient middle cerebral artery occlusion-induced ttransient focal cerebral ischemia assessed decrease in motor deficit at 1.5 to 2 mg/kg, ip measured after 48 hrs post dose by grip strength Test. It counts as functional, organism-based. The gist of the method: (§2)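 Male C57BL/6 mice (9–12 weeks) under isoflurane. Distal MCA compressed 60 min with a needle, occlusion confirmed by laser-Doppler; buprenorphine given sc. Compound given ip at reperfusion onset. Grip strength recorded at 24 and 48 h versus presurgery. Infarct area/volume measured at 48 h from TTC-stained 1 mm coronal sections. n = 8 per group.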

The subject of data set [14] is Mus musculus. The experiment in a line: Neuroprotective activity in C57BL/6 mouse model of transient middle cerebral artery occlusion-induced ttransient focal cerebral ischemia assessed decrease in motor deficit by measuring improvement in grip strength at 1.5 to 2 mg/kg, ip measured after 48 hrs post dose by grip strength Test. It counts as functional. Also noted: scale not given: the % may be the effect or the level left. The essentials: as §2

In data set [15] the test system is Mus musculus. Description: Neuroprotective activity in C57BL/6 mouse model of transient middle cerebral artery occlusion-induced ttransient focal cerebral ischemia assessed decrease in size of ischemic lesion at 2 mg/kg, ip measured after 48 hrs post dose relative to control. The format is functional. Details: scale not given: the % may be the effect or the level left. The essentials:
as §2

The source made the active and inactive calls. The calls are words filed in the database; no cut-off is given here.

One may read the inhibition as the percentage by which the read-out fell short of the control. In general, inhibition in vivo refers to the drop in the measured response relative to a control, in per cent. For the molecule `COc1ccc2nc(Cl)c(/C=[N+](\[O-])C(C)(C)C)cc2c1`, in data set [1], the viability at 250 µM amounted to 65.9%. Further, the viability at 10 µM in data set [2] turned out to be 52%. The Activity in data set [3] was 100%; in data set [5], 3%; in data set [6], 5%; in data set [7] it was “Toxic”; with Mus musculus [9] it was 33%; in the data set with Mus musculus [10] it was 90%. Also, the Activity in the data set with Mus musculus [11] turned out to be 39%; in the data set on Mus musculus [12] it was 84%; in the data set with Mus musculus [14] it was 11.8%; in the data set with Mus musculus [15], 44%. The inhibition in data set [4] was 29%. Also, the inhibition in vivo at 10 µmol/kg in the data set on Rattus norvegicus was 48.5%. In addition, the result in the data set on Primary neuron, in the data set on Mus musculus [8] and in the data set on Mus musculus [13] was Active.

For the origin of these results see ChEMBL document CHEMBL4422671, “New Quinolylnitrones for Stroke Therapy: Antioxidant and Neuroprotective ( Z)- N- tert-Butyl-1-(2-chloro-6-methoxyquinolin-3-yl)methanimine Oxide as a New Lead-Compound for Ischemic Stroke Treatment” (J Med Chem, 2019).
